{"source": "paper PMC6857568", "about": "(Molecular Biology of the Cell, 2019)", "key": {"[1]": {"system": "depolymerizing microtubule plus ends / intersecting microtubules", "assay": "Outcome of depolymerizing plus end crossing an intersecting microtubule", "assay_type": "biochemical, pig", "conditions": "for pulling events (in words): 50 or 100 nM (starPEG-(KA7)4-TAMRA); for pick-up of tubulin aggregates tracking depolymerizing plus ends: dynamic microtubule assay", "in_short": "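Peptide was present in the dynamic-seed assay (14 µM Alexa 647 tubulin, GTP, 35°C). Dual-color time-lapse ran at one frame per 3 s. Peptide intensity at a crossing was the background-corrected integrated intensity of a five-pixel circle, taken in the frame where the depolymerizing plus end crossed the intersecting microtubule. Multiple-peak Gaussian fitting was used.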"}, "[2]": {"system": "Alexa 647–labeled tubulin", "assay": "Spontaneous microtubule nucleation assay", "assay_type": "biochemical, pig", "conditions": "100 nM, 5 min, 35°C; for microtubules nucleated de novo: ± SD, MOCK 0.6 ± 0.4"}, "[3]": {"system": "taxol-stabilized Atto647N-labeled microtubules", "assay": "Microtubule-binding by TIRF microscopy on taxol-stabilized microtubules", "parameters": "species or system pig"}, "[4]": {"system": "subtilisin-treated GMP-CPP/taxol double-stabilized microtubules", "assay": "Binding to subtilisin-treated", "parameters": "species or system pig", "conditions": "C-termini removed", "in_short": "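GMP-CPP microtubules were digested with 200 µg/ml subtilisin A in BRB80 plus 10 µM taxol for 1 h at 30°C, then stopped with 10 mM PMSF. Digestion was checked by SDS-PAGE. Brightly labeled (1:4) digested and dimly labeled (1:20) undigested microtubules shared one channel. Peptide binding was imaged by TIRF at 25°C in the stabilized-microtubule buffer.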"}, "[5]": {"system": "depolymerizing microtubule plus ends / intersecting microtubules", "assay": "Bending forces of pulled microtubules during pulling events", "assay_type": "biochemical, pig", "conditions": "beam equation, deflection angle ≤30°, corrected force, mean ± SD, N = 11"}, "[6]": {"system": "dynamic Alexa 647–labeled microtubules", "assay": "Tracking of microtubule ends on dynamic microtubules", "assay_type": "biochemical, pig", "in_short": "(§1)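 Dynamic assay: biotinylated GMP-CPP pig tubulin seeds were bound to anti-biotin antibody, then given 14 µM Alexa 647 tubulin with 1 mM GTP, methylcellulose, casein and oxygen scavenger in PIPES pH 6.8. Peptide was present at the stated concentrations, at 35°C for up to 30 min. Dual-color time-lapse was one frame per 3 s; kymographs were analyzed manually.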"}, "[7]": {"system": "dynamic Alexa 647–labeled microtubules", "assay": "Microtubule dynamics", "assay_type": "biochemical, pig", "conditions": "vs MOCK"}, "[8]": {"system": "dynamic Alexa 647–labeled microtubules", "assay": "Bundling of dynamic microtubules", "assay_type": "biochemical, pig", "conditions": "50 or 100 nM starPEG-(KA7)4-TAMRA; 50 nM starPEG-(DA7)4-TAMRA; 35°C", "in_short": "as §1"}, "[9]": {"system": "taxol-stabilized ATTO 647N-labeled microtubules", "assay": "Single-molecule diffusion and track-switching on the microtubule lattice", "assay_type": "binding, pig", "in_short": "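Peptide at 1 nM was imaged on taxol microtubules at 25°C in BRB80. Recordings were 5-min continuous streams at 100-ms exposure (532 nm). Single molecules were tracked automatically (minimum 5 frames, maximum 3-frame break) and checked against kymographs. D came from MSD linear regression and from a covariance-based estimator weighted by trajectory length.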"}, "[10]": {"system": "overlaps of taxol-stabilized microtubules", "assay": "Accumulation in overlaps of taxol-stabilized microtubules", "assay_type": "binding, pig"}, "[11]": {"system": "rat kinesin-1 (rKin430-GFP)", "assay": "Kinesin-1 stepping", "assay_type": "biochemical", "conditions": "5 and 25 nM", "in_short": "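GFP-tagged truncated rat kinesin-1 (1–430) ran on antibody-bound taxol microtubules with 1 mM ATP and peptide, at 25°C. Movies were 5 min at 100-ms exposure (488 nm), with a peptide snapshot beforehand. Landing rate, velocity, dwell time and run length were scored manually from kymographs. Gaussian and log-normal fits were applied; half-maxima of cumulative plots were reported.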"}, "[12]": {"molecular_target": "Atto647N-labeled microtubules of pig brain tubulin (pig) (UniProt Q2XVP4)", "assay": "TIRF microscopy binding assay"}, "[13]": {"conditions": "average, n = 19 tracking events, 35°C"}}}
{"substance": "starPEG-(KA7)4-TAMRA", "values": [{"measurement": "pulling events (in words)", "setting": "[1]", "result": "frequent pulling events"}, {"measurement": "pick-up of tubulin aggregates tracking depolymerizing plus ends", "setting": "[1]", "result": "eventually picked up surface-associated tubulin aggregates that started to diffuse along the microtubule lattice and tracked depolymerizing plus ends"}, {"measurement": "microtubule nucleation (in words)", "setting": "[2]", "result": "robust nucleation is evident"}, {"measurement": "microtubules nucleated de novo", "setting": "[2]", "result": "9 ± 2.5 MT per minute and field of view"}, {"measurement": "saturation of microtubule binding", "setting": "[3]; taxol-stabilized microtubules, BRB80, 25°C", "result": "~200", "unit": "nM"}, {"measurement": "effect of subtilisin protease treatment on microtubule binding", "setting": "[4]", "result": "completely abolishes microtubule binding"}, {"measurement": "bending force during pulling events (mean)", "setting": "[5]", "result": "4.2 ± 2.7", "unit": "pN"}, {"measurement": "tracking of growing microtubule plus end", "setting": "[6]; after rescue event", "result": "unable to track the growing microtubule plus end"}, {"measurement": "microtubule shortening during tracked depolymerization events", "setting": "[6]; [13]", "result": "~60", "unit": "%"}, {"measurement": "microtubule-bound intensity lost during one depolymerization event", "setting": "[6]; [13]", "result": "~30", "unit": "%"}, {"measurement": "minus-end tracking", "setting": "[6]; dynamic microtubules", "result": "could not observe any minus-end-tracking event"}, {"measurement": "concentration on remaining microtubule lattice by end-tracking", "setting": "[6]; normalized intensity / normalized length", "result": "about twofold"}, {"measurement": "effect on rescue frequency (in words)", "setting": "[7]; 50 and 100 nM", "result": "100 nM but not 50 nM starPEG-(KA7)4-TAMRA significantly reduces the rescue frequency"}, {"measurement": "effect on growth velocity (in words)", "setting": "[7]; 50 or 100 nM", "result": "increases the growth velocity significantly"}, {"measurement": "microtubule bundling", "setting": "[8]", "result": "pronounced microtubule bundling"}, {"measurement": "diffusion coefficient (overall)", "setting": "[9]; 25°C, BRB80", "result": "~0.3", "unit": "µm^2s^–1"}, {"measurement": "diffusion coefficient D (MSD)", "setting": "[9]; mean square displacement, linear regression, mean ± SEM, N = 998, 1 nM, 25°C, BRB80", "result": "0.33 ± 0.04", "unit": "µm^2s^–1"}, {"measurement": "track-switching at microtubule intersections", "setting": "[9]; single molecules, taxol-stabilized microtubules", "result": "able to switch their microtubule track at microtubule–microtubule intersections"}, {"measurement": "accumulation in microtubule overlaps (in words)", "setting": "[10]; low density (5 nM)", "result": "preferentially binds to or accumulates in overlaps of taxol-stabilized microtubules"}, {"measurement": "accumulation in microtubule overlaps (in words)", "setting": "[10]; near a half-saturating concentration (25 nM)", "result": "this effect is lost"}, {"measurement": "effect on kinesin-1 dwell time (in words)", "setting": "[11]", "result": "does not significantly affect the motor’s average dwell time"}, {"measurement": "effect on kinesin-1 landing rate (in words)", "setting": "[11]", "result": "significantly decreases the landing rate of kinesin-1 in a concentration-dependent manner"}, {"measurement": "effect on kinesin-1 run length (in words)", "setting": "[11]", "result": "nor the average motor run length"}, {"measurement": "effect on kinesin-1 velocity (in words)", "setting": "[11]", "result": "slightly increased"}]}
{"substance": "starPEG-(DA7)4-TAMRA", "values": [{"measurement": "pulling events (in words)", "setting": "[1]", "result": "none"}, {"measurement": "pick-up of tubulin aggregates tracking depolymerizing plus ends", "setting": "[1]", "result": "not evident"}, {"measurement": "microtubules nucleated de novo", "setting": "[2]", "result": "0.8 ± 1.0 MT per minute and field of view"}, {"measurement": "microtubule binding", "setting": "[3]; high nanomolar concentrations (i.e., >250 nM), charge-inverted control", "result": "does not show any microtubule binding"}, {"measurement": "effect on microtubule dynamics (in words)", "setting": "[7]; 50 nM", "result": "do not change microtubule dynamics compared with MOCK control"}, {"measurement": "microtubule bundling", "setting": "[8]", "result": "not in the presence of 50 nM starPEG-(DA7)4-TAMRA"}]}
{"substance": "starPEG-(KA7)4-TAMRA (designed binder)", "values": [{"measurement": "Kd", "setting": "[12]", "result": 30, "unit": "nM"}, {"measurement": "concentration at which saturation is reached", "setting": "[12]", "result": 200, "unit": "nM"}]}
